Laboratory results reported in ChEMBL document CHEMBL4052661, “Structure Based Design of N-(3-((1H-Pyrazolo[3,4-b]pyridin-5-yl)ethynyl)benzenesulfonamides as Selective Leucine-Zipper and Sterile-α Motif Kinase (ZAK) Inhibitors” (J Med Chem, 2017).

Tests used:
[1] = biological target: Serine/threonine-protein kinase B-raf (Homo sapiens, UniProt P15056, V600E); test: Inhibition of recombinant human B-RAF V600E mutant using Ser/Thr3 as substrate after 1 hr by FRET-based Z'-Lyte assay
[2] = biological target: Serine/threonine-protein kinase B-raf (Homo sapiens, UniProt P15056); test: Inhibition of wild type GST-tagged recombinant human full-length B-RAF expressed in baculovirus expression system using Ser/Thr3 as substrate after 1 hr by FRET-based Z'-Lyte assay
Sequence of Serine/threonine-protein kinase B-raf (Homo sapiens, UniProt P15056) (P15056 whole entry): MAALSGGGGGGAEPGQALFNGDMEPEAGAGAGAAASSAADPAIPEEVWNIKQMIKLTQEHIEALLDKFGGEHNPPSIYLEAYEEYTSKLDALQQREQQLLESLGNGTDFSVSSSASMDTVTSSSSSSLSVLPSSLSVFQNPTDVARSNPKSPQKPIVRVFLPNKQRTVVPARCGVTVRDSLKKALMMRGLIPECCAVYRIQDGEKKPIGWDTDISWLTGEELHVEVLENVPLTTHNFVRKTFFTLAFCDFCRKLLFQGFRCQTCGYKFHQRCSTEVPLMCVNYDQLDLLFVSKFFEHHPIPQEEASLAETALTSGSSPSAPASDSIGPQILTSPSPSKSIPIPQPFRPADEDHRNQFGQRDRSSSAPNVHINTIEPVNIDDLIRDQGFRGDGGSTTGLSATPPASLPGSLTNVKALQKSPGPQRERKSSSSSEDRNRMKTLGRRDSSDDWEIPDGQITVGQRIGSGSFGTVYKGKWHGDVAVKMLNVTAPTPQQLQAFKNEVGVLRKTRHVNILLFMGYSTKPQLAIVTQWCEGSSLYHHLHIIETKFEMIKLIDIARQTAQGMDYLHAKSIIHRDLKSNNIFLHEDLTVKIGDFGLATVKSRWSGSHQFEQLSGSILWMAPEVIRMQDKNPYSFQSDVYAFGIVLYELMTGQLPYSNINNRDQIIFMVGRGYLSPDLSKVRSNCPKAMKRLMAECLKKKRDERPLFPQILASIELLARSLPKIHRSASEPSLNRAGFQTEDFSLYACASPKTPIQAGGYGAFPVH
How it was run: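 Z'-Lyte FRET assay with Ser/Thr3 peptide in kinase buffer; the final reaction held 0.002 ng B-Raf for wild type. Incubated 1 h at room temperature, then 1 h development to cleave nonphosphorylated peptide, then stop reagent. Means of 3 independent experiments.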

[3] = biological target: Mitogen-activated protein kinase kinase kinase 20 (Homo sapiens, UniProt Q9NYL2); test: Inhibition of N-terminal GST-tagged recombinant human full-length ZAK expressed in baculovirus infected Sf9 insect cells using MBP as substrate after 30 mins by ADP-Glo assay
Sequence of Mitogen-activated protein kinase kinase kinase 20 (Q9NYL2 whole entry): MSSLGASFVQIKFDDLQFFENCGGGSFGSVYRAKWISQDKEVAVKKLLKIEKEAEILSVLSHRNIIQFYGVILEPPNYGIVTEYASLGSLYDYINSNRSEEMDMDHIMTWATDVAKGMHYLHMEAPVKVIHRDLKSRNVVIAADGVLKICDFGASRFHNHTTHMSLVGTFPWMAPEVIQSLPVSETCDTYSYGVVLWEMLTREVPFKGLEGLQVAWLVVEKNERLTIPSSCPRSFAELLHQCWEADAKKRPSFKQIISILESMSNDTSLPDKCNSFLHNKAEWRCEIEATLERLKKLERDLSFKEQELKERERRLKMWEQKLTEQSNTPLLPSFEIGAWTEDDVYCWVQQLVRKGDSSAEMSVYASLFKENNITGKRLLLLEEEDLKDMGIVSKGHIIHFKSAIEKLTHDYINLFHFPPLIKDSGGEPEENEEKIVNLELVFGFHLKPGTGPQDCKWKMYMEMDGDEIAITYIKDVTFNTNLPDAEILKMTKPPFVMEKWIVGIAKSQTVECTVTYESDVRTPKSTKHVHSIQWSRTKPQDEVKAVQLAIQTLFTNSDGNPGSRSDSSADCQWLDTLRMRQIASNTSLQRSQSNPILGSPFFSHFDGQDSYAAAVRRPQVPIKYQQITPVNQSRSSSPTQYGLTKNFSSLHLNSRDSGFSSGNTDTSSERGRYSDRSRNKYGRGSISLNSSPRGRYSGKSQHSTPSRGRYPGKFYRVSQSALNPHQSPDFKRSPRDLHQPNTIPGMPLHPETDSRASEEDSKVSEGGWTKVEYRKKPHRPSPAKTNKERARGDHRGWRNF
How it was run: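 ZAK activity by ADP-Glo luminescence with MBP as substrate, ATP and serially diluted compound. Reaction started by adding ATP and run 30 min at room temperature. ADP-Glo reagent was added to stop it (40 min), then detection reagent for 30 min before reading luminescence. Curves fitted; each experiment repeated at least 3 times.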

Sequence of Serine/threonine-protein kinase B-raf (Homo sapiens, UniProt P15056, V600E) (P15056 2-766 V600E limits assumed): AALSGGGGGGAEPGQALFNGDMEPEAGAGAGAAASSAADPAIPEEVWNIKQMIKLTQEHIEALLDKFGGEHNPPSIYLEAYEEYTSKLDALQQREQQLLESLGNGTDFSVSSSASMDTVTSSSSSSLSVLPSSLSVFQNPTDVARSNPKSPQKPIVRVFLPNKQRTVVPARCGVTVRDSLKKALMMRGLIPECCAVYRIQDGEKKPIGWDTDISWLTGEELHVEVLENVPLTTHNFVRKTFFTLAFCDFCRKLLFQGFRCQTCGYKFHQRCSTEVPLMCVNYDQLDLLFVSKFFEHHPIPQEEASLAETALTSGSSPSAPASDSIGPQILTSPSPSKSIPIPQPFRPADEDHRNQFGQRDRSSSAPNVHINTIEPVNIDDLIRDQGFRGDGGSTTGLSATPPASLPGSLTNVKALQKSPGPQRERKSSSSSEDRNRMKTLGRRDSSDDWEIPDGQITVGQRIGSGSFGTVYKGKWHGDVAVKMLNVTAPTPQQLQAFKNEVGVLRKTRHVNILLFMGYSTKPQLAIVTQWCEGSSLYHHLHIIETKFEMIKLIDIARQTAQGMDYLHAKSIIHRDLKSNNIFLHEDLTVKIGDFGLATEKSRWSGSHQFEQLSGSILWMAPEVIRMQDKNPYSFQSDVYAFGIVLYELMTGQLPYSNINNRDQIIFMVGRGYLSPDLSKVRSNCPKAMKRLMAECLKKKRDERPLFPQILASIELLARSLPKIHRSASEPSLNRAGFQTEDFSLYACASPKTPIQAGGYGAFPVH

| Compound | IC50 [1] [nM] | IC50 [2] [nM] | IC50 [3] [nM] |
| --- | --- | --- | --- |
| COc1n[nH]c2ncc(C#Cc3c(F)ccc(NS(=O)(=O)c4ccc(Cl)cc4)c3F)cc12 | > 10000 | > 1000 | 16.8 |
| O=S(=O)(Nc1ccc(F)c(C#Cc2cnc3[nH]ncc3c2)c1F)c1cccc(Cl)c1 | > 10000 | > 5000 | 5.1 |
| COc1n[nH]c2ncc(C#Cc3c(F)ccc(NS(=O)(=O)c4ccccc4)c3F)cc12 | 169 | > 10000 | 19.2 |
| COc1n[nH]c2ncc(C#Cc3c(F)ccc(NS(=O)(=O)c4cccc(Br)c4)c3F)cc12 | > 1000 | > 1000 | 5 |
